In one assay the test system is glioma cell line (U87). The assay can be described thus: CCK8 cell proliferation assay, U87. The assay is classed as cell-based, human. The following applies: read-out: IC50 (μM) U87; CCK8, 48 h peptide treatment, 0.78–25 μM, OD 450 nm. The procedure, abridged: (§1)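 Cells kept in DMEM with 10% FBS and 1% penicillin-streptomycin at 37 °C, 5% CO2. Seeded at 3 × 10^3 cells/well and grown for 24 h. Treated with or without peptide (0.78, 1.56, 3.125, 6.25, 12.5, 25 μM) for 48 h. Medium then switched to serum-free; CCK-8 added 10 μL/well for 1 h at 37 °C. OD read at 450 nm; IC50 obtained by curve fitting.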
Background: Tetrazolium dyes change colour on reduction, which living cells bring about.

Assay [1] deals with human breast cancer cell line (MCF-7). Kind of assay: CCK8 cell proliferation assay, MCF-7. The following applies: read-out: IC50 (μM) MCF-7; CCK8, 48 h peptide treatment, 0.78–25 μM, OD 450 nm. It counts as cell-based. The procedure, abridged:
as §1

The test system of assay [2] is human colon cancer cell line (HCT116). Kind of assay: CCK8 cell proliferation assay, HCT116. The assay is classed as cell-based. The note with it: read-out: IC50 (μM) HCT116; CCK8, 48 h peptide treatment, 0.78–25 μM, OD 450 nm. The procedure, abridged:
as §1

Assay [3] relates to MCF-7 cells. Kind of assay: In vitro transwell migration assay. It counts as cell-based, human. The note with it: MCF-7, transwell 8 μm pore, 48 h, compared with control group, n = 3.
For assay [4], the system named is MCF-7 cells. The assay can be described thus: Annexin V-FITC/PI apoptosis assay by flow cytometry. The following applies: MCF-7, 10 μM peptide. It counts as cell-based, human. (In flow cytometry, cells or beads pass a laser one at a time.)
The test system of assay [5] is MCF-7 cells. The assay can be described thus: Calcein-AM/PI cell viability staining. The assay is classed as cell-based, human. The note with it: MCF-7, 10 μM peptide, 24 hours. The essentials:
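MCF-7 seeded at 5 × 10^3 cells/well and held at 37 °C for 24 h. Peptide added at a final 10 μM for another 24 h. Cells stained with a PBS working solution of calcein-AM (2 μM) and PI (4.5 μM) at 37 °C for 15 min. Live/dead fluorescence imaged on a high-content screening system.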

For orientation: IC50 means the concentration at which inhibition is half-maximal.

*1 amine or outer side, *2 acyl side, *3 side chain or, on linkers, in order; H or OH if unused. Where a SMILES comes first, the peptide text is derived from it. Bridges are numbered along the chain shown (N, C = ends). Biphenyl(4,4'-CH2)2 = c1cc(-c2ccc(C[*:2])cc2)ccc1C[*:1]; mXylylene = c1cc(C[*:1])cc(C[*:2])c1; oXylylene = c1ccc(C[*:2])c(C[*:1])c1; pXylylene = c1cc(C[*:2])ccc1C[*:1]

Regarding `CC(C)C[C@H](NC(=O)[C@H](CC(C)C)NC(=O)[C@H](CC(=O)O)NC(=O)[C@H](CCCCN)NC(=O)[C@H](Cc1ccccc1)NC(=O)CN)C(=O)N[C@@H](CCCCN)C(=O)NCC(=O)N[C@@H](C)C(=O)N[C@@H](C)C(=O)N[C@@H](CCCCN)C(=O)N[C@H]1CSCc2cccc(c2)CSC[C@@H](C(=O)N[C@H](C(=O)N[C@@H](CC(C)C)C(=O)N[C@@H](Cc2ccccc2)C(N)=O)C(C)C)NC(=O)[C@H](CCCCN)NC(=O)[C@H](C(C)C)NC(=O)[C@H](CC(C)C)NC1=O` [Peptide A8-3-m] (H-GFKDLLKGAAKCLVKCVLF-NH2; linker 12-16 via mXylylene), the IC50 was 8.69 µM with glioma cell line (U87), 7.8 µM in assay [1] and 9.21 µM in assay [2].

With `CC(C)C[C@H](NC(=O)[C@H](CC(C)C)NC(=O)[C@H](CC(=O)O)NC(=O)[C@H](CCCCN)NC(=O)[C@H](Cc1ccccc1)NC(=O)CN)C(=O)N[C@@H](CCCCN)C(=O)NCC(=O)N[C@@H](C)C(=O)N[C@@H](C)C(=O)N[C@@H](CCCCN)C(=O)N[C@H]1CSCc2ccc(cc2)CSC[C@@H](C(=O)N[C@H](C(=O)N[C@@H](CC(C)C)C(=O)N[C@@H](Cc2ccccc2)C(N)=O)C(C)C)NC(=O)[C@H](CCCCN)NC(=O)[C@H](C(C)C)NC(=O)[C@H](CC(C)C)NC1=O` [Peptide A8-3-p] (H-GFKDLLKGAAKCLVKCVLF-NH2; linker 12-16 via pXylylene), the IC50 with glioma cell line (U87) stood at 14.4 µM; in assay [1] it was 11.7 µM; in assay [2], 11.2 µM.

For the compound `CC(C)C[C@@H]1NC(=O)[C@H](C)NC(=O)[C@H](CCCCN)NC(=O)[C@H](C)NC(=O)[C@@H](NC(=O)CNC(=O)[C@H](CCCCN)NC(=O)[C@H](CC(C)C)NC(=O)[C@H](CC(C)C)NC(=O)[C@H](CC(=O)O)NC(=O)[C@H](CCCCN)NC(=O)[C@H](Cc2ccccc2)NC(=O)CN)CSCc2ccc(cc2)-c2ccc(cc2)CSC[C@@H](C(=O)N[C@H](C(=O)N[C@@H](CC(C)C)C(=O)N[C@@H](Cc2ccccc2)C(N)=O)C(C)C)NC(=O)[C@H](CCCCN)NC(=O)[C@H](C(C)C)NC1=O` [Peptide A8-4-Dp] (H-GFKDLLKGCAKALVKCVLF-NH2; linker 9-16 via Biphenyl(4,4'-CH2)2), the IC50 in the assay with glioma cell line (U87) stood at 3.63 µM; in assay [1], 2.99 µM; in assay [2], 3.03 µM. The “Migration through the polycarbonate membrane” value in the assay on MCF-7 cells [3] is “rarely migrated”. For the same compound, the “Number of apoptotic cells versus Ascaphin-8 and normal medium” value in the assay with MCF-7 cells [4] is on record as “significantly higher”. In the assay on MCF-7 cells [5], the “Calcein-AM/PI fluorescence of cells” value is “a large amount of red fluorescence”.

On to `CC(C)C[C@H](NC(=O)[C@H](CC(C)C)NC(=O)[C@H](CC(=O)O)NC(=O)[C@H](CCCCN)NC(=O)[C@H](Cc1ccccc1)NC(=O)CN)C(=O)N[C@@H](CCCCN)C(=O)NCC(=O)N[C@@H](C)C(=O)N[C@@H](C)C(=O)N[C@@H](CCCCN)C(=O)N[C@H]1CSCc2ccccc2CSC[C@@H](C(=O)N[C@H](C(=O)N[C@@H](CC(C)C)C(=O)N[C@@H](Cc2ccccc2)C(N)=O)C(C)C)NC(=O)[C@H](CCCCN)NC(=O)[C@H](C(C)C)NC(=O)[C@H](CC(C)C)NC1=O` [Peptide A8-3-o] (H-GFKDLLKGAAKCLVKCVLF-NH2; linker 12-16 via oXylylene), for which the IC50 came out at 9.28 µM in the assay with glioma cell line (U87), 6.03 µM in assay [1] and 7.68 µM in assay [2].

(Values after article PMC10318414 (RSC Advances, 2023).)
